{"source": "ChEMBL document CHEMBL5344437", "about": "“Novel Drug Screening Assay for Acanthamoeba castellanii and the Anti-Amoebic Effect of Carbonic Anhydrase Inhibitors” (J Med Chem, 2024)", "type_in_all_cases": "functional, organism-based", "key": {"Acanthamoeba castellanii [1]": {"tested_on": "Acanthamoeba castellanii", "assay": "Anti-amoebic activity against Acanthamoeba castellanii ATCC 30010 cyst assessed as reduction in cyst survival at […] incubated for 24 to 72 hrs by crystal violet staining based assay", "details": "time 24-72 hrs", "outline": "(§1)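 Cyst survival: after 24, 48 or 72 h of inhibitor exposure of 1000 cells per well in PYG, the medium-inhibitor solution was moved to a new plate and topped up with fresh medium. It was then incubated 5 days at +25 °C so cysts could excyst. Wells were fixed with methanol, stained with 0.1% crystal violet, eluted with 10% acetic acid and read at 590 nm. Unpaired t-test versus control at 72 h.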"}, "Acanthamoeba castellanii [2]": {"tested_on": "Acanthamoeba castellanii", "assay": "Anti-amoebic activity against Acanthamoeba castellanii ATCC 30010 trophozoites assessed as reduction in amoebic growth at 100 nM incubated for 24 to 72 hrs by crystal violet staining based assay", "details": "time 24-72 hrs", "outline": "(§2)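 Trophozoites scraped from an axenic PYG culture at +25 °C were plated at 1000 cells per well with an inhibitor dilution series in PYG medium, with a separate plate for each time point (24, 48, 72 h). Cells were fixed with methanol, stained with 0.1% crystal violet, dissolved in 10% acetic acid and read at 590 nm. Two experiments, 6–15 wells per concentration; unpaired t-test versus control at 72 h.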"}, "Acanthamoeba castellanii [3]": {"tested_on": "Acanthamoeba castellanii", "assay": "Anti-amoebic activity against Acanthamoeba castellanii ATCC 30010 cyst assessed as inhibition of excystation at 10 uM incubated for 72 hrs by crystal violet staining based assay"}, "Acanthamoeba castellanii [4]": {"tested_on": "Acanthamoeba castellanii", "assay": "Anti-amoebic activity against Acanthamoeba castellanii ATCC 30010 cyst assessed as inhibition of excystation at >= 10 uM incubated for 72 hrs by crystal violet staining based assay"}, "Acanthamoeba castellanii [5]": {"tested_on": "Acanthamoeba castellanii", "assay": "Anti-amoebic activity against Acanthamoeba castellanii ATCC 30010 trophozoites assessed as reduction in amoebic growth at 1 to 100 nM incubated for 24 to 72 hrs by crystal violet staining based assay", "details": "dose 1-100 nM, time 24-72 hrs", "outline": "as §2"}, "Acanthamoeba castellanii [6]": {"tested_on": "Acanthamoeba castellanii", "assay": "Anti-amoebic activity against Acanthamoeba castellanii ATCC 30010 trophozoites assessed as reduction in amoebic growth at 1 to 100 uM incubated for 24 to 72 hrs by crystal violet staining based assay", "details": "dose 1-100 µM, time 24-72 hrs", "outline": "as §2"}, "Acanthamoeba castellanii [7]": {"tested_on": "Acanthamoeba castellanii", "assay": "Anti-amoebic activity against Acanthamoeba castellanii ATCC 30010 cyst assessed as reduction in cyst survival at 9.38 uM incubated for 24 to 72 hrs by crystal violet staining based assay", "details": "time 24-72 hrs", "outline": "as §1"}, "Acanthamoeba castellanii [8]": {"tested_on": "Acanthamoeba castellanii", "assay": "Anti-amoebic activity against Acanthamoeba castellanii ATCC 30010 trophozoites assessed as reduction in amoebic growth at 938 nM incubated for 24 to 72 hrs by crystal violet staining based assay", "details": "time 24-72 hrs", "outline": "as §2"}, "Acanthamoeba castellanii [9]": {"tested_on": "Acanthamoeba castellanii", "assay": "Anti-amoebic activity against Acanthamoeba castellanii ATCC 30010 cyst assessed as inhibition of excystation at 188 nM incubated for 72 hrs by crystal violet staining based assay"}, "Acanthamoeba castellanii [10]": {"tested_on": "Acanthamoeba castellanii", "assay": "Anti-amoebic activity against Acanthamoeba castellanii ATCC 30010 cyst assessed as inhibition of excystation at >= 62.5 uM incubated for 72 hrs by crystal violet staining based assay"}, "Acanthamoeba castellanii [11]": {"tested_on": "Acanthamoeba castellanii", "assay": "Anti-amoebic activity against Acanthamoeba castellanii ATCC 30010 trophozoites assessed as reduction in amoebic growth at 15.6 uM incubated for 24 to 72 hrs by crystal violet staining based assay", "details": "time 24-72 hrs", "outline": "as §2"}, "Acanthamoeba castellanii [12]": {"tested_on": "Acanthamoeba castellanii", "assay": "Anti-amoebic activity against Acanthamoeba castellanii ATCC 30010 cyst assessed as reduction in cyst survival at 7.81 to 250 uM incubated for 24 to 72 hrs by crystal violet staining based assay", "details": "dose 7.81-250 µM, time 24-72 hrs", "outline": "as §1"}, "Acanthamoeba castellanii [13]": {"tested_on": "Acanthamoeba castellanii", "assay": "Anti-amoebic activity against Acanthamoeba castellanii ATCC 30010 cyst assessed as reduction in cyst survival at >= 500 uM incubated for 24 to 72 hrs by crystal violet staining based assay", "details": "time 24-72 hrs", "outline": "as §1"}, "Acanthamoeba castellanii [14]": {"tested_on": "Acanthamoeba castellanii", "assay": "Anti-amoebic activity against Acanthamoeba castellanii ATCC 30010 cyst assessed as reduction in cyst survival at 1 mM incubated for 24 to 72 hrs by crystal violet staining based assay", "details": "time 24-72 hrs", "outline": "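Scraped PYG-grown cells, 1000 per well, exposed 24, 48 or 72 h at +25 °C. Medium-inhibitor solution then moved to new plates, topped with fresh medium, and held 5 days at +25 °C to allow excystation. Methanol fix, 0.1% crystal violet, 10% acetic acid, A590. Unpaired t-test vs control at 72 h.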"}, "Acanthamoeba castellanii [15]": {"tested_on": "Acanthamoeba castellanii", "assay": "Anti-amoebic activity against Acanthamoeba castellanii ATCC 30010 trophozoites assessed as reduction in amoebic growth at 100 uM incubated for 24 to 72 hrs by crystal violet staining based assay", "details": "time 24-72 hrs", "outline": "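Trophozoites scraped from steady-state PYG culture, 1000 cells per well in inhibitor-containing PYG, +25 °C, separate plates read at 24, 48, 72 h. Methanol fix, 0.1% crystal violet, 10% acetic acid elution, A590. Two experiments, ≥3 wells each. Unpaired t-test vs drug-free control at 72 h.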"}, "Acanthamoeba castellanii [16]": {"tested_on": "Acanthamoeba castellanii", "assay": "Anti-amoebic activity against Acanthamoeba castellanii ATCC 30010 cyst assessed as inhibition of excystation at 100 uM incubated for 72 hrs by crystal violet staining based assay", "outline": "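Axenic culture in PYG medium at +25 °C, grown past peak density to induce encystment; 1000 cysts per well added to inhibitor diluted in PYG, incubated 72 h at +25 °C. Methanol fix, 0.1% crystal violet stain (remaining cysts washed off), dissolve in 10% acetic acid, absorbance 590 nm. Unpaired t-test vs drug-free control; 6 replicates.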"}}, "note": "The source made the active and inactive calls. No cut-off for these calls is given here."}
{"smiles": "CCN[C@H]1C[C@H](C)S(=O)(=O)c2sc(S(N)(=O)=O)cc21", "values": [{"measurement": "Activity", "setting": "Acanthamoeba castellanii [1]", "value": "Active"}, {"measurement": "Activity", "setting": "Acanthamoeba castellanii [2]", "value": "Active"}, {"measurement": "Activity", "setting": "Acanthamoeba castellanii [3]", "value": "Active"}]}
{"smiles": "CCN[C@H]1CN(CCCOC)S(=O)(=O)c2sc(S(N)(=O)=O)cc21", "values": [{"measurement": "Activity", "setting": "Acanthamoeba castellanii [4]", "value": "Active"}, {"measurement": "Activity", "setting": "Acanthamoeba castellanii [5]", "value": "inactive"}, {"measurement": "Activity", "setting": "Acanthamoeba castellanii [6]", "value": "inactive"}]}
{"smiles": "CCOc1ccc2nc(S(N)(=O)=O)sc2c1", "values": [{"measurement": "Activity", "setting": "Acanthamoeba castellanii [7]", "value": "Active"}, {"measurement": "Activity", "setting": "Acanthamoeba castellanii [8]", "value": "Active"}, {"measurement": "Activity", "setting": "Acanthamoeba castellanii [9]", "value": "Active"}]}
{"smiles": "NN1CCN(NC(=S)S)CC1", "values": [{"measurement": "Activity", "setting": "Acanthamoeba castellanii [10]", "value": "Active"}, {"measurement": "Activity", "setting": "Acanthamoeba castellanii [11]", "value": "Active"}, {"measurement": "Activity", "setting": "Acanthamoeba castellanii [12]", "value": "inactive"}, {"measurement": "Activity", "setting": "Acanthamoeba castellanii [13]", "value": "Active"}]}
{"smiles": "CC(=O)Nc1nnc(S(N)(=O)=O)s1", "values": [{"measurement": "Activity", "setting": "Acanthamoeba castellanii [14]", "value": "Active"}, {"measurement": "Activity", "setting": "Acanthamoeba castellanii [15]", "value": "Active"}, {"measurement": "Activity", "setting": "Acanthamoeba castellanii [16]", "value": "Active"}]}
